How the values were obtained:
Translocator protein [1] = target: T1, Translocator protein (Rattus norvegicus, UniProt P16257); assay: Displacement of [3H]PK11195 from peripheral benzodiazepine receptor of rat cerebral cortex; format: tissue-based
In short: (§1)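 Rat tissue (cerebral cortex, ovary) homogenised in 50 vol PBS pH 7.4 at 4 °C, spun at 40 000g for 30 min, washed, resuspended in 10 vol PBS. […] Filtration on polyethyleneimine-soaked GF/B filters, scintillation counting. […] Means of three experiments in duplicate; Ki reported.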

[2] = target: GABA-A receptor; anion channel; assay: Displacement of [3H]flunitrazepam from central benzodiazepine GABA-A receptor of rat cerebral cortex; format: tissue-based
In short: (§2)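 Rat cerebral cortex homogenised in 50 vol ice-cold 50 mM Tris-HCl pH 7.4, spun twice at 20 000g for 10 min. Membranes (0.4–0.5 mg protein) incubated with [3H]flunitrazepam for 60 min at 0 °C. Rapid filtration on GF/B filters, scintillation counting. Nonspecific binding with 5 μM diazepam. Means of three experiments in duplicate; Ki reported.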

[3] = target: GABA-A receptor; anion channel; assay: Inhibitory concentration of central benzodiazepine GABA-A receptor of rat cerebral cortex; format: tissue-based; in short: as §2
Translocator protein [4] = target: T1, Translocator protein; assay: Inhibitory concentration against peripheral benzodiazepine receptor of rat cerebral cortex; format: tissue-based; in short: as §1
[5] = target: Benzodiazepine receptors; peripheral & central (Rattus norvegicus) (UniProt O09028+P15431+P18506+P18508+P19969+P20236+P23574+P23576+P28471+P28473+P30191+P62813+P63079+P63138+Q91ZM7+Q9ES14+P16257); assay: Ratio of inhibition for peripheral benzodiazepine receptor of rat ovary and central benzodiazepine GABA-A receptor; format: tissue-based; set-up: scale not given here; conditions: Female gonad
Translocator protein [6] = target: T1, Translocator protein; assay: Inhibitory concentration against peripheral benzodiazepine receptor of rat ovary; format: tissue-based, Female gonad; in short: as §1
Translocator protein [7] = target: T1, Translocator protein; assay: Displacement of [3H]-PK11195 from peripheral benzodiazepine receptor of rat ovary; format: tissue-based, Female gonad; in short: as §1

T1 sequence (P16257 whole entry, looked up): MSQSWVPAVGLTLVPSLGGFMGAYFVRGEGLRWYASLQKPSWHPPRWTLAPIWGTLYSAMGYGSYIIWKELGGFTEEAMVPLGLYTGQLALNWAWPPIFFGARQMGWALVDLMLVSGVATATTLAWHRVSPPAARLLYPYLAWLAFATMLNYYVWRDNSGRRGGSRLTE

Structure (SMILES)	Ki (Translocator protein [1]) [nM]	Ki [2] [nM]	pIC50 [3]	IC50 (Translocator protein [4]) [nM]	Selectivity index [5]	IC50 (Translocator protein [6]) [nM]	Ki (Translocator protein [7]) [nM]
CN(Cc1ccccc1)C(=O)Cc1c(-c2ccc(Cl)cc2)nc2c(Cl)cc(Cl)cn12	1.38	6880	5				
O=C(Cc1c(-c2ccc(Cl)cc2)nc2c(Cl)cc(Cl)cn12)NCc1ccccc1	98.8	7010	5	169			
O=C(Cc1c(-c2ccccc2)nc2c(Cl)cc(Cl)cn12)N1CCCCC1	95.9	7590	5	157	0.837	1460	1030
CCCCN(C(=O)Cc1c(-c2ccc(Cl)cc2)nc2c(Cl)cc(Cl)cn12)c1ccccc1	7.84	6880	5	13.3	3.32	4.8	3.65
CCCN(Cc1ccc([N+](=O)[O-])cc1)C(=O)Cc1c(-c2ccc(Cl)cc2)nc2c(Cl)cc(Cl)cn12	16	6880	5	27.2	2.16	69.7	50.5
CCOC(=O)C1CCCN(C(=O)Cc2c(-c3ccc(Cl)cc3)nc3c(Cl)cc(Cl)cn23)C1 (centres undefined)	79.8	6880	5	143	0.597	2530	1740
CCOC(=O)C1CCCN(C(=O)Cc2c(-c3ccc(Cl)cc3)nc3ccc(Cl)cn23)C1 (centres undefined)	19.6	130	6.725	35.2	-0.205	302	207
O=C(Cc1c(-c2ccc(Cl)cc2)nc2c(Cl)cc(Cl)cn12)N1CCc2ccccc2C1	2.97	6880	5	4.86	2.45	35.6	25.3
CCCCN(Cc1ccccc1)C(=O)Cc1c(-c2ccccc2)nc2c(Cl)cc(Cl)cn12	14.1	7010	5	24.2	2.05	89.7	64.7
CCCCNC(=O)Cc1c(-c2ccc(Cl)cc2)nc2c(Cl)cc(Cl)cn12	170	6880	5	390	1.54	290	170
CC(C(=O)N(C)C1CCCCC1)c1c(-c2ccc(Cl)cc2)nc2c(Cl)cc(Cl)cn12 (centres undefined)	2990	7010	5	5150	0.513	3070	2210
O=C(Cc1c(-c2ccccc2)nc2c(Cl)cc(Cl)cn12)N1CCCC1	757	6880	5	1240	0.029		6650
CCCCN(CCCC)C(=O)Cc1c(-c2ccc(Cl)cc2)nc2ccc(Cl)cn12	1.69	68.9	7.051	3.27	1.12	6.73	4.77
CCCCN(C(=O)Cc1c(-c2ccc(Cl)cc2)nc2ccc(Cl)cn12)c1ccccc1	0.884	506	6.133	1.5	1.8	11.6	8.82
CN(CCc1ccccn1)C(=O)Cc1c(-c2ccc(Cl)cc2)nc2c(Cl)cc(Cl)cn12	530	7750	5	899	0.294	5080	3690
O=C(Cc1c(-c2ccc(Cl)cc2)nc2c(Cl)cc(Cl)cn12)N1CCN(Cc2ccccc2)CC1	12700	6880	5	20800	-1.86	726000	516000
